Measurements from ChEMBL document CHEMBL4011617, “Ugi Reaction-Derived α-Acyl Aminocarboxamides Bind to Phosphatidylinositol 3-Kinase-Related Kinases, Inhibit HSF1-Dependent Heat Shock Response, and Induce Apoptosis in Multiple Myeloma Cells” (J Med Chem, 2017).
Activity calls are given as the source filed them.

Experiments:
[1] = biological target: T1, Heat shock factor protein 1 (Homo sapiens) (UniProt Q00613); assay: Inhibition of NVP-AUY922-induced HSF-1 phosphorylation in human INA-6 cells at 10 uM preincubated for 4 hrs followed by NVP-AUY922 addition measured after 4 hrs by Western blot method; format: cell-based
T1 sequence (whole entry): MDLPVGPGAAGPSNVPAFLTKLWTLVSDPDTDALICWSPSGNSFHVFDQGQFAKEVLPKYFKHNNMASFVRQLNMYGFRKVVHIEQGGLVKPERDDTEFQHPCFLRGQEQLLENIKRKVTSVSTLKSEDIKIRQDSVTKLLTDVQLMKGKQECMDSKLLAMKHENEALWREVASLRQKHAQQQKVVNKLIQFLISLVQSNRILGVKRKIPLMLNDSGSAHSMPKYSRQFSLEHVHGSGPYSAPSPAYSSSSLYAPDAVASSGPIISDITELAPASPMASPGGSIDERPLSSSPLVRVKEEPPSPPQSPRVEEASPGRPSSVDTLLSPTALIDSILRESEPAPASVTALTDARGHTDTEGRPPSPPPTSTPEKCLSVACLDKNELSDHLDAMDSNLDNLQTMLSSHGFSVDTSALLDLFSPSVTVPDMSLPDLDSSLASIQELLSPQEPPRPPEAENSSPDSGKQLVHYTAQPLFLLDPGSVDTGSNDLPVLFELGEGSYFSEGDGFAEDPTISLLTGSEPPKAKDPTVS
How it was run: (§1)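 INA-6 cells given the dual DNA-PK/mTOR inhibitor NU7441 for 4 h, then co-treated with 10 nM NVP-AUY922 for 4 h more. Protein lysates analysed by Western blot for HSF1, phospho-HSF1, HSP72 and HSP27, with α-tubulin as loading control.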

[2] = system: INA-6; assay: Inhibition of heat shock response in human INA-6 cells assessed as reduction in HSF-1 mediated upregulation of the HSP72 mRNA expression at 10 uM preincubated for 4 hrs followed by HSP90 inhibitor and HSR inducer NVP-AUY922 addition measured after 4 hrs by RT-PCR method; format: functional, cell-based
How it was run: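 Cells pretreated 4 h with NU7441, then 10 nM NVP-AUY922 added for 4 h. Total mRNA isolated; HSF1 and HSP72 levels determined by RT-PCR and normalized to α-tubulin.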

[3] = system: INA-6; assay: Inhibition of heat shock response in human INA-6 cells assessed as reduction in HSF-1 mediated upregulation of the HSP72 protein expression at 10 uM preincubated for 4 hrs followed by HSP90 inhibitor and HSR inducer NVP-AUY922 addition measured after 4 hrs by Western blot method; format: functional, cell-based; how it was run: as §1
[4] = system: INA-6; assay: Downregulation of NVP-AUY922-induced HSF-1 protein expression in human INA-6 cells at 10 uM preincubated for 4 hrs followed by NVP-AUY922 addition measured after 4 hrs by Western blot method; format: functional, cell-based
How it was run: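 INA-6 cells received the dual DNA-PK/mTOR inhibitor for 4 h, then 10 nM NVP-AUY922 was added for another 4 h. Protein lysates were Western blotted for HSF1, phospho-HSF1, HSP72 and HSP27, with α-tubulin as the loading control.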

[5] = system: INA-6; assay: Downregulation of NVP-AUY922-induced HSF-1 mRNA expression in human INA-6 cells at 10 uM preincubated for 4 hrs followed by NVP-AUY922 addition measured after 4 hrs by RT-PCR method; format: functional, cell-based
How it was run: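 INA-6 myeloma cells were treated with the dual DNA-PK/mTOR inhibitor for 4 h, then co-treated with 10 nM NVP-AUY922 for a further 4 h. Total RNA was isolated and HSF1 and HSP72 mRNA was measured by RT-PCR. Values were normalized to α-tubulin.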

O=c1cc(N2CCOCC2)oc2c(-c3cccc4c3sc3ccccc34)cccc12
active: inhibition [1] | inhibition [2] | inhibition [3] | Activity [4] | Activity [5]
